In ChEMBL document CHEMBL3734698, “1H-Pyrazolo[3,4-g]hexahydro-isoquinolines as potent GR antagonists with reduced hERG inhibition and an improved pharmacokinetic profile” (Bioorg Med Chem Lett, 2015):
The source made the active and inactive calls. No cut-off for these calls is given here.

Assays:
[1] = system: Rattus norvegicus; experiment: Reduction in cortisone-induced insulin level in rat at 30 mg/kg, po bid; assay type: functional, organism-based
Summary of the method: (§1)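 Rats received cortisone 30 mg/kg sc once daily for six days. Test agent was given orally twice daily at 30 mg/kg. Glucose and insulin levels were compared with cortisone-only and no-cortisone controls, with mifepristone at the same oral regimen as positive control.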

[2] = system: Rattus norvegicus; experiment: Reduction in cortisone-induced glucose level in rat at 30 mg/kg, po bid; assay type: functional, organism-based; summary of the method: as §1
[3] = molecular target: T1, Glucocorticoid receptor (Homo sapiens, UniProt P04150); experiment: Antagonist activity at glucocorticoid receptor in human HepG2 cells assessed as inhibition of glucocorticoid-induced TAT activity after 24 hrs; assay type: cell-based
T1 sequence (P04150 whole entry): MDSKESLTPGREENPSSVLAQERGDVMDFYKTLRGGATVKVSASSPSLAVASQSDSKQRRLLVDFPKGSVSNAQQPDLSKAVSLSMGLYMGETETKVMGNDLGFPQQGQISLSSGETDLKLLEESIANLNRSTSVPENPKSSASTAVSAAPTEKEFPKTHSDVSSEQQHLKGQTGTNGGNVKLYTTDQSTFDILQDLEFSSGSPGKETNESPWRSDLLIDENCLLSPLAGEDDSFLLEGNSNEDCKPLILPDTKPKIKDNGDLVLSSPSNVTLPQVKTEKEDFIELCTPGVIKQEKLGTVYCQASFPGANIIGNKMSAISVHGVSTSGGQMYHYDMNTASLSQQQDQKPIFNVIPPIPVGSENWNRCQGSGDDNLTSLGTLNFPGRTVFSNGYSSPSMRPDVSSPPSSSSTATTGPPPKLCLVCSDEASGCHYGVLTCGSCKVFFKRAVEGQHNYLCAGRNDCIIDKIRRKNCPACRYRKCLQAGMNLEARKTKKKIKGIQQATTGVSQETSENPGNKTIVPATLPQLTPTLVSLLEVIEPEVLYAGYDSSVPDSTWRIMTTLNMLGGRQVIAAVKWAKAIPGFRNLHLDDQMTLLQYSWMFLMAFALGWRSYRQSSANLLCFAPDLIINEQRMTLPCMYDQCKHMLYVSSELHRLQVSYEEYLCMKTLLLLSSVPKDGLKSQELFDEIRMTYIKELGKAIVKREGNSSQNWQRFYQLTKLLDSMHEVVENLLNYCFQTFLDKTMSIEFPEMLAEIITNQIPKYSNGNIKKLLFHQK

[4] = molecular target: T1, Glucocorticoid receptor; experiment: Binding affinity to human recombinant glucocorticoid receptor by fluorescence polarization assay
[5] = molecular target: T2, hERG (KCNH2) (Homo sapiens, UniProt Q12809); experiment: Inhibition of human ERG at 10 uM by patch clamp technique
T2 sequence (Q12809 whole entry): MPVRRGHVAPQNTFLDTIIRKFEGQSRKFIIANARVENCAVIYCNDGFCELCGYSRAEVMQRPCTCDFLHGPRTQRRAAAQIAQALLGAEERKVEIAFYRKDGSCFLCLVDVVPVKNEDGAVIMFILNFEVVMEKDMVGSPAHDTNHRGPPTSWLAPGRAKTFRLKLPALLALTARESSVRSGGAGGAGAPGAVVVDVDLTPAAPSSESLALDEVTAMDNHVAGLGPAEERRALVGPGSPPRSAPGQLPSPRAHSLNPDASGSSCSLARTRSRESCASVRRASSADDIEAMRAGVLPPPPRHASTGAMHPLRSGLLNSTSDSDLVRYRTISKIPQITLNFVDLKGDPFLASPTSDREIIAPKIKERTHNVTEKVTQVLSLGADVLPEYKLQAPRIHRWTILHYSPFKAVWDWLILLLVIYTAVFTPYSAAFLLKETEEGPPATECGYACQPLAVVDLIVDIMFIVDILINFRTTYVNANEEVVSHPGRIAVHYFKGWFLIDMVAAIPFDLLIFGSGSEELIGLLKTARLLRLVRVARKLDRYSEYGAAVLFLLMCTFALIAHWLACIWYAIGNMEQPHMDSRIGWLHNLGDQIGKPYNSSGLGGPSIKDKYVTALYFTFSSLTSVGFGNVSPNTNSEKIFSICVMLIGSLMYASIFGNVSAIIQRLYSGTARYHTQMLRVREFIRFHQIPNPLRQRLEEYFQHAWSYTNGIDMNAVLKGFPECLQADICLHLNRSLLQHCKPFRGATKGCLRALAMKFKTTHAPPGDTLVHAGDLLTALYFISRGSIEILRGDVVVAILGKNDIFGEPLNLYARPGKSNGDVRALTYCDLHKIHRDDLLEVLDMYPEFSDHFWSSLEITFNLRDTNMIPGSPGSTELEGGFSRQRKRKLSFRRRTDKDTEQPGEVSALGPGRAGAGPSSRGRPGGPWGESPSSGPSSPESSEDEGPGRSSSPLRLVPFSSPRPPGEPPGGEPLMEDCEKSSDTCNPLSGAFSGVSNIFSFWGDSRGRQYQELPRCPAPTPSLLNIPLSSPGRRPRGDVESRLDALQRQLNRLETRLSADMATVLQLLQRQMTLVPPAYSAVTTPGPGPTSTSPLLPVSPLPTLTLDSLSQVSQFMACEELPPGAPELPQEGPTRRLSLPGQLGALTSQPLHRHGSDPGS

[6] = molecular target: T2, hERG (KCNH2); experiment: Inhibition of human ERG at 1 uM by patch clamp technique
[7] = Clearance in rat at 1 mg/kg, iv; assay type: ADME, organism-based; details: in vivo
Summary of the method: (§2)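 Rat pharmacokinetics: oral dosing at 5 mg/kg in 10% DMSO in 0.5% aqueous methyl cellulose. Intravenous dosing at 1 mg/kg in 10% DMSO, 45% PEG400 and 45% propylene glycol. Plasma Cmax was taken after the oral dose and clearance after the iv dose, and oral bioavailability was derived.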

[8] = Cmax in rat at 5 mg/kg, po; assay type: ADME, organism-based; design: dose 5 mg/kg, route oral; details: in vivo; summary of the method: as §2
[9] = molecular target: Voltage-gated inwardly rectifying potassium channel KCNH2 (Homo sapiens, UniProt Q12809); experiment: Inhibition of human ERG by patch clamp technique
Chain of Voltage-gated inwardly rectifying potassium channel KCNH2 (Q12809 whole entry): as above

[10] = molecular target: T3, Glucocorticoid receptor (Rattus norvegicus) (UniProt P06536); experiment: (§3) Antagonist activity at glucocorticoid receptor in rat primary hepatocytes assessed as inhibition of glucocorticoid-induced TAT activity; assay type: cell-based; details: Hepatocyte
T3 sequence (whole entry): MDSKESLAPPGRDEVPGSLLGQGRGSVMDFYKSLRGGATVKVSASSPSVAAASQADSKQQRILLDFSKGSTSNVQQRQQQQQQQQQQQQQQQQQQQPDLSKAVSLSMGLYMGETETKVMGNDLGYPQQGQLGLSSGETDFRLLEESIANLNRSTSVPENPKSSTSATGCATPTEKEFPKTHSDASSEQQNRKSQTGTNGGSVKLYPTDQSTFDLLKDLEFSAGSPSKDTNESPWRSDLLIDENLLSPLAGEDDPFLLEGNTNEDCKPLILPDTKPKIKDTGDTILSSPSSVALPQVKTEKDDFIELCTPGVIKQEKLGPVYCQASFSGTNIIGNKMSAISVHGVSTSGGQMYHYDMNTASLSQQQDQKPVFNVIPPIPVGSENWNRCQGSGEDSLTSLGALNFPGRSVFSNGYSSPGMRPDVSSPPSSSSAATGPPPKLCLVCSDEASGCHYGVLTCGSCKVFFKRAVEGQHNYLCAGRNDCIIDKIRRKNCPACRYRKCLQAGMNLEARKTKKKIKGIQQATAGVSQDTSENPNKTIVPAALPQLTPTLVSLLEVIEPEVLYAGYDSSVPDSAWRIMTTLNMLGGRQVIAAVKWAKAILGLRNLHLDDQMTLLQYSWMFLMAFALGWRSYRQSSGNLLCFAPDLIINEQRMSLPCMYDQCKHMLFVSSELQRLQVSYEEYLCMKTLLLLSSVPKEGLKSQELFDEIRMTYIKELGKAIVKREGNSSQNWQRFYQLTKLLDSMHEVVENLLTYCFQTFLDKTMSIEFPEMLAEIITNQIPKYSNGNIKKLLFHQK
Summary of the method: (§4)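 Glucocorticoid receptor antagonism was measured as blockade of dexamethasone-induced tyrosine amino transferase (TAT) activity. Cells were rat H4IIEC3 cells or primary hepatocytes from rat or cynomolgus monkey, as the line specifies.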

[11] = molecular target: T4, Glucocorticoid receptor (Rattus norvegicus, UniProt P06536); experiment: as §3; assay type: cell-based, Hepatocyte; summary of the method: as §4
T4 sequence (P06536 whole entry): T3 sequence (whole entry)

[12] = molecular target: T4, Glucocorticoid receptor; experiment: Antagonist activity at glucocorticoid receptor in rat H4IIEC3 cells assessed as glucocorticoid-induced TAT activity; assay type: cell-based; summary of the method: as §4
[13] = system: Rattus norvegicus; experiment: Reduction in olanzapine-induced weight gain in rat at 20 mg/kg, po bid administered for 21 days measured from day 4 of compound dosing; assay type: functional, organism-based

| Compound | Ki [3] | Ki [4] | inhibition at 10 µM [5] | inhibition at 1 µM [6] | also measured |
| --- | --- | --- | --- | --- | --- |
| CC#C[C@]1(O)CC[C@H]2[C@@H]3CCC4=CC(=O)CCC4=C3[C@@H](c3ccc(N(C)C)cc3)C[C@@]21C | – | – | – | – | Activity [1]: Active; Activity [2]: Active |
| O=C(c1cnccn1)[C@]12Cc3cnn(-c4ccc(F)cc4)c3C=C1CCN(S(=O)(=O)c1ccc(C(F)(F)F)cc1)C2 | 98 nM | 0.21 nM | – | – | – |
| N#Cc1cccc(S(=O)(=O)N2CCC3=Cc4c(cnn4-c4ccc(F)cc4)C[C@]3(C(=O)c3ccccn3)C2)c1 | 15 nM | 0.14 nM | 42% | 27% | – |
| O=C(c1ncc[nH]1)[C@]12Cc3cnn(-c4ccc(F)cc4)c3C=C1CCN(S(=O)(=O)c1ccc(C(F)(F)F)cc1)C2 | 52 nM | 0.47 nM | – | – | – |
| O=C(c1cncs1)[C@]12Cc3cnn(-c4ccc(F)cc4)c3C=C1CCN(S(=O)(=O)c1ccc(C(F)(F)F)cc1)C2 | 260 nM | 0.33 nM | – | – | – |
| Cc1cccc(S(=O)(=O)N2CCC3=Cc4c(cnn4-c4ccc(F)cc4)C[C@]3(C(=O)c3ccccn3)C2)c1 | 6.8 nM | 0.14 nM | 30% | 17% | – |
| Cc1ccccc1S(=O)(=O)N1CCC2=Cc3c(cnn3-c3ccc(F)cc3)C[C@]2(C(=O)c2ccccn2)C1 | 18.5 nM | 0.21 nM | 45% | 26% | – |
| O=C(c1cocn1)[C@]12Cc3cnn(-c4ccc(F)cc4)c3C=C1CCN(S(=O)(=O)c1ccc(C(F)(F)F)cc1)C2 | 63 nM | 0.16 nM | – | – | – |
| O=C(c1ccco1)[C@]12Cc3cnn(-c4ccc(F)cc4)c3C=C1CCN(S(=O)(=O)c1ccc(C(F)(F)F)cc1)C2 | 31 nM | 0.17 nM | – | – | – |
| Cc1ccc(S(=O)(=O)N2CCC3=Cc4c(cnn4-c4ccc(F)cc4)C[C@]3(C(=O)c3ccccn3)C2)cc1 | 4.5 nM | 0.22 nM | 59% | 34% | – |
| O=C(c1ccccn1)[C@]12Cc3cnn(-c4ccc(F)cc4)c3C=C1CCN(S(=O)(=O)c1ccc(F)c(F)c1)C2 | 7.5 nM | 0.22 nM | 35% | 10% | clearance [7]: 44 mL/min/kg; Cmax [8]: 398 ng/mL |
| O=C(c1ccccn1)[C@]12Cc3cnn(-c4ccc(F)cc4)c3C=C1CCN(S(=O)(=O)c1ccc(F)cc1)C2 | 16 nM | 0.13 nM | – | – | – |
| O=C(c1ccccn1)[C@]12Cc3cnn(-c4ccc(F)cc4)c3C=C1CCN(S(=O)(=O)c1ccc(Cl)c(Cl)c1)C2 | 14 nM | 0.64 nM | 16% | 7% | Cmax [8]: 437 ng/mL; IC50 [9]: > 10000 nM; Efficacy [10]: 74%; Ki [11]: 150 nM; Ki [12]: 8.5 nM; Activity [1]: Active; Activity [2]: Active |
| O=C(c1ccccn1)[C@]12Cc3cnn(-c4ccc(F)cc4)c3C=C1CCN(S(=O)(=O)c1ccc(F)c(C(F)(F)F)c1)C2 | 9.7 nM | 0.73 nM | 31% | 16% | clearance [7]: 103 mL/min/kg; Cmax [8]: 112 ng/mL |
| O=C(c1ccccn1)[C@]12Cc3cnn(-c4ccc(F)cc4)c3C=C1CCN(S(=O)(=O)c1cccc(C(F)(F)F)c1)C2 | 14 nM | 0.1 nM | – | – | clearance [7]: 40 mL/min/kg; Cmax [8]: 155 ng/mL |
| COc1cccc(S(=O)(=O)N2CCC3=Cc4c(cnn4-c4ccc(F)cc4)C[C@]3(C(=O)c3ccccn3)C2)c1 | 11.4 nM | 0.19 nM | 36% | 24% | IC50 [9]: > 19000 nM |
| CCOC[C@]12Cc3cnn(-c4ccc(F)cc4)c3C=C1CCN(S(=O)(=O)c1ccc(C(F)(F)F)cc1)C2 | – | – | – | – | Activity [13]: Active |
| O=C(c1cccnc1)[C@]12Cc3cnn(-c4ccc(F)cc4)c3C=C1CCN(S(=O)(=O)c1ccc(C(F)(F)F)cc1)C2 | 151 nM | 0.83 nM | – | – | – |
| O=C(c1ccccn1)[C@]12Cc3cnn(-c4ccc(F)cc4)c3C=C1CCN(S(=O)(=O)c1ccc(C(F)(F)F)c(F)c1)C2 | 11 nM | 0.29 nM | 17% | 8% | clearance [7]: 28.7 mL/min/kg; Cmax [8]: 322 ng/mL |
| O=C(c1nccs1)[C@]12Cc3cnn(-c4ccc(F)cc4)c3C=C1CCN(S(=O)(=O)c1ccc(C(F)(F)F)cc1)C2 | 18 nM | 0.23 nM | – | – | – |
| O=C(c1ccccn1)[C@]12Cc3cnn(-c4ccc(F)cc4)c3C=C1CCN(S(=O)(=O)c1cccc(Cl)c1)C2 | 11 nM | 0.25 nM | 35% | 14% | clearance [7]: 70 mL/min/kg; Cmax [8]: 112 ng/mL |
| O=C(c1cccs1)[C@]12Cc3cnn(-c4ccc(F)cc4)c3C=C1CCN(S(=O)(=O)c1ccc(C(F)(F)F)cc1)C2 | 27 nM | 0.41 nM | – | – | – |
| O=C(c1cscn1)[C@]12Cc3cnn(-c4ccc(F)cc4)c3C=C1CCN(S(=O)(=O)c1ccc(C(F)(F)F)cc1)C2 | 22 nM | 0.14 nM | – | – | – |
